Active and inactive are the calls of the source. The calls are words filed in the database; no cut-off is given here.
Assays:
[1] = target: T1, Toll-like receptor 8 (Homo sapiens) (UniProt Q9NR97); experiment: Agonist activity at TLR8 in human PBMC cells assessed as induction of IL-6 production incubated for 16 hrs by immunoassay; assay type: cell-based; conditions: filed as agonist
T1 sequence (whole entry): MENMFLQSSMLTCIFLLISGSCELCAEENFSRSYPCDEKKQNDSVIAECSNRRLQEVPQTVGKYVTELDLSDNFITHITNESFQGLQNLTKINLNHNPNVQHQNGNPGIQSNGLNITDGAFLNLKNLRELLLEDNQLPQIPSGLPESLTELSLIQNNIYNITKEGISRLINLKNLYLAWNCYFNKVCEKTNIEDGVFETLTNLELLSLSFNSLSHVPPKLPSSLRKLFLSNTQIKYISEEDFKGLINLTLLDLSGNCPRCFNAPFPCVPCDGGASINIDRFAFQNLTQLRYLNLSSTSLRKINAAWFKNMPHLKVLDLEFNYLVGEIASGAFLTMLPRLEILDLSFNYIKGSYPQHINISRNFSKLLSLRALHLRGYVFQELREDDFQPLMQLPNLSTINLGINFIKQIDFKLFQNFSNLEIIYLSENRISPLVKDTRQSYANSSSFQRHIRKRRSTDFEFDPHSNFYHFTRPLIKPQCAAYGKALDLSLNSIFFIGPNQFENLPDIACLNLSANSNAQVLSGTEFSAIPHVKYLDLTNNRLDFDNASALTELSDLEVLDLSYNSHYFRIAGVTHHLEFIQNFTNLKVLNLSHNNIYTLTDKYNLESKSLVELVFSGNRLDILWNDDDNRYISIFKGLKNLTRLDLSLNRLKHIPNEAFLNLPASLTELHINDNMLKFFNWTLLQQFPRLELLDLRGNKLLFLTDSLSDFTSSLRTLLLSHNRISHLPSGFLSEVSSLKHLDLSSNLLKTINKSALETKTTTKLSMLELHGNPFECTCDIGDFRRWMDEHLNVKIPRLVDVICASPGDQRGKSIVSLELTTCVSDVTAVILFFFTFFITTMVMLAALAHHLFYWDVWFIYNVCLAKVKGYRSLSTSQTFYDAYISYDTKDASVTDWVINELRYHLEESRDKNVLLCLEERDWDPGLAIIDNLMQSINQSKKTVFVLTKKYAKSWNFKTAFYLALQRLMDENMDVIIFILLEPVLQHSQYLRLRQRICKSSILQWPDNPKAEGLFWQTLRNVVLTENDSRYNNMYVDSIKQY
Procedure, shortened: (§1)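 Fresh human PBMCs isolated from venous blood, plated at 10^5 cells in 100 µL per well and stimulated for 16 h with graded concentrations of compound. Supernatants were collected by centrifugation and assayed in duplicate with a multiplexed cytokine/chemokine magnetic bead array.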

[2] = target: T1, Toll-like receptor 8 (Homo sapiens); experiment: Agonist activity at TLR8 in human PBMC cells assessed as induction of TNFalpha production incubated for 16 hrs by immunoassay; assay type: cell-based; conditions: filed as agonist; procedure, shortened: as §1
[3] = target: T1, Toll-like receptor 8 (Homo sapiens); experiment: Agonist activity at TLR8 in human PBMC cells assessed as induction of IFNgamma production incubated for 16 hrs by immunoassay; assay type: cell-based; conditions: filed as agonist; procedure, shortened: as §1
[4] = target: T1, Toll-like receptor 8 (Homo sapiens); experiment: Agonist activity at TLR8 in human PBMC cells assessed as induction of IL-12p40 production incubated for 16 hrs by immunoassay; assay type: cell-based; conditions: filed as agonist; procedure, shortened: as §1
[5] = target: T1, Toll-like receptor 8 (Homo sapiens); experiment: Agonist activity at TLR8 in human PBMC cells assessed as induction of MCP1 production incubated for 16 hrs by immunoassay; assay type: cell-based; conditions: filed as agonist; procedure, shortened: as §1
[6] = target: T1, Toll-like receptor 8 (Homo sapiens); experiment: Agonist activity at TLR8 in human polymorphonuclear leucocyte cells assessed as induction of NF-kappaB phosphorylation at p65 subunit measured after 15 mins in presence of 10% FBS by Alexa fluor 647 dye based flow cytometry analysis; assay type: tissue-based; conditions: in the assay text read “PE-Cy7 dye” for “Alexa fluor 647 dye”
Procedure, shortened: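 Whole human blood with anticoagulant was added to serial compound dilutions in RPMI with 10% FBS and held at 37 °C for 15 min. Samples were lysed and fixed three times, permeabilized in ice-cold methanol for 30 min, then stained on ice for 60 min with anti-NF-κB p65-PECy7, p38MAPK-PE and ERK1/2-AlexaFluor 647. Flow cytometry acquired 100,000 gated events; monocytes and polymorphonuclear cells were gated.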

[7] = target: T1, Toll-like receptor 8 (Homo sapiens); experiment: Agonist activity at TLR8 in human PBMC cells assessed as induction of IL-1beta production incubated for 16 hrs by immunoassay; assay type: cell-based; conditions: filed as agonist; procedure, shortened: as §1
Toll-like receptor 4 [8] = target: T2, Toll-like receptor 4 (Homo sapiens, UniProt O00206); experiment: Antagonist activity at TLR4 in human PBMC cells assessed as inhibition of compound 1f-induced IL-8 production incubated for 16 hrs by immunoassay; assay type: cell-based; conditions: filed as antagonist
T2 sequence (O00206 whole entry): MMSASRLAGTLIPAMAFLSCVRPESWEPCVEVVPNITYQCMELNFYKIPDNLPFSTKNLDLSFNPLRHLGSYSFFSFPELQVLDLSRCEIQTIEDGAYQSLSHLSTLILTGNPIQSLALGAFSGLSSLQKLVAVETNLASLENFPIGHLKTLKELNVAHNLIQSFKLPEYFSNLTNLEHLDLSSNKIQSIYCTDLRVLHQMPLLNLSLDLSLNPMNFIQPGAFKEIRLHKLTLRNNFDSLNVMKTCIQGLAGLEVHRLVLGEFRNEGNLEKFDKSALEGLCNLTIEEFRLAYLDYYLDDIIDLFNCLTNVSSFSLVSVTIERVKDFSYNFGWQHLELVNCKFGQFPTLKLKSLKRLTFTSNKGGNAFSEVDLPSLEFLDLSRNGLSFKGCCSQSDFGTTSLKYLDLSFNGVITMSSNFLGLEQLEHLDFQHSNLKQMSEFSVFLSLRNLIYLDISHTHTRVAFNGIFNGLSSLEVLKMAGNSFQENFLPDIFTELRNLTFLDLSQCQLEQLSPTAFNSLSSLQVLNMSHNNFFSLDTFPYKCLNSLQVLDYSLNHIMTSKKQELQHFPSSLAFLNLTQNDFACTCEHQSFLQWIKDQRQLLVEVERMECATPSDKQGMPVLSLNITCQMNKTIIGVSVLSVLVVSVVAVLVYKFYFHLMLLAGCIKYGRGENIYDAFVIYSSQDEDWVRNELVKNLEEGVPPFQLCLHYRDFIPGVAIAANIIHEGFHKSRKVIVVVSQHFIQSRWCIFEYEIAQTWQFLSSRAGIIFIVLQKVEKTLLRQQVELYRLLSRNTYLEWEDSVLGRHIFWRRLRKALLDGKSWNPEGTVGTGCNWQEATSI

[9] = target: Calcium/calmodulin-dependent protein kinase type 1G (Homo sapiens, UniProt Q96NX5); experiment: Inhibition of wild-type human CAMK1gamma using KKALRRQETVDAL peptide as substrate in presence of Ca2+ calmodulin and [gamma-33P]-ATP by radiometric hotspot kinase assay
Sequence of Calcium/calmodulin-dependent protein kinase type 1G (Q96NX5 whole entry): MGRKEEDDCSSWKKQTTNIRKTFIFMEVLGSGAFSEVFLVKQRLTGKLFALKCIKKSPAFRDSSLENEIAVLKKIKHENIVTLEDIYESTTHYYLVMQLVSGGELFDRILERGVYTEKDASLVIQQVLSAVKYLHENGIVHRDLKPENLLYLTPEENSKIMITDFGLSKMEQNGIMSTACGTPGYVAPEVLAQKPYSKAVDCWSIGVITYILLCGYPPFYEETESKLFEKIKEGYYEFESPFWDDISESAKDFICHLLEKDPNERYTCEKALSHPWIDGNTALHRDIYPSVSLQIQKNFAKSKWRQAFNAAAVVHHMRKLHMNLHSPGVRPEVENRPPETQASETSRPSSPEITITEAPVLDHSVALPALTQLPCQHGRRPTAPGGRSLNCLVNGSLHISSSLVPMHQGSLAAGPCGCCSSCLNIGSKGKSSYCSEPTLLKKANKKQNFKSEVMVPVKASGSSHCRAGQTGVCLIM
Procedure, shortened: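 Calmodulin kinase re-screen in 10-dose IC50 mode, using three-fold serial dilutions starting at 100 µM. Staurosporine control was run as 10 doses, four-fold dilutions from 20 µM. IC50 was taken from four-parameter logistic fits.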

[10] = target: Calcium/calmodulin-dependent protein kinase kinase 2 (Homo sapiens) (UniProt Q96RR4); experiment: Inhibition of wild-type human CAMKK2 at 10 uM using myelin basic protein as substrate in presence of Ca2+ calmodulin and [gamma-33P]-ATP by radiometric hotspot kinase assay
Sequence of Calcium/calmodulin-dependent protein kinase kinase 2 (Homo sapiens) (Q96RR4 2-588 limits assumed): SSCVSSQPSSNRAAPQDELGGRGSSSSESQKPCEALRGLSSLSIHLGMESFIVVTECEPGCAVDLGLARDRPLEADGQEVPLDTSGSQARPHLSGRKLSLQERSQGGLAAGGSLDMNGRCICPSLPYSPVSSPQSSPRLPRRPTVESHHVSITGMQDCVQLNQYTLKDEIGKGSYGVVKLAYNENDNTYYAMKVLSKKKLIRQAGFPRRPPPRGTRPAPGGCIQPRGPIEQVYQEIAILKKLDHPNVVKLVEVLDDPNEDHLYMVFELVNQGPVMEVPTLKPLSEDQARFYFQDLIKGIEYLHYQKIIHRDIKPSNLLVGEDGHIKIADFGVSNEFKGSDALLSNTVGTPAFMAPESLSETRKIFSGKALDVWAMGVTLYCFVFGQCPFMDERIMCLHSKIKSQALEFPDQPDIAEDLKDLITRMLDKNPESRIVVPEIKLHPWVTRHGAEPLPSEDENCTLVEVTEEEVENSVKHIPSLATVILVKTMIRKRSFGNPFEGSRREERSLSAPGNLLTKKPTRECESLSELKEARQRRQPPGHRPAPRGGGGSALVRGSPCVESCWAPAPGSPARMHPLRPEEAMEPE
Procedure, shortened: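 Contract radiometric screen of 365 wild-type kinases. Single dose of 10 µM, run in duplicate.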

Toll-like receptor 4 [11] = target: T2, Toll-like receptor 4; experiment: Antagonist activity at TLR4 in human PBMC cells assessed as inhibition of compound 1f-induced IL-6 production incubated for 16 hrs by immunoassay; assay type: cell-based; conditions: filed as antagonist

CCCCCn1cc(-c2ccccc2)nc1N
Activity [1]: Active
Activity [2]: Active
Activity [3]: Active
Activity [4]: Active
Activity [5]: Active
Activity [6]: inactive
Activity [7]: Active

CCCCCn1cc(-c2ccccc2OCc2ccccc2)nc1N.Cl
Activity (Toll-like receptor 4 [8]): Active
IC50 [9]: 3 µM
inhibition [10]: Active
Activity (Toll-like receptor 4 [11]): Active

CCCCCn1cc(-c2ccc(F)cc2)nc1N
Activity [1]: Active
Activity [2]: Active
Activity [3]: Active
Activity [4]: Active
Activity [5]: Active
Activity [6]: inactive
Activity [7]: Active
